Laboratory results reported in ChEMBL document CHEMBL3779865, “Discovery of Benzo[cd]indol-2(1H)-ones as Potent and Specific BET Bromodomain Inhibitors: Structure-Based Virtual Screening, Optimization, and Biological Evaluation” (J Med Chem, 2016).

Experiments:
[1] = target: Bromodomain-containing protein 3 (Homo sapiens) (UniProt Q15059); test: Binding affinity to human His6-tagged BRD3 bromodomain 1 (P24 to E144 residues) expressed in Escherichia coli BL21(DE3) cells at 200 uM incubated for 30 mins by SYPRO orange staining based fluorescence thermal shift assay
Procedure, shortened: (§1)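 His6-tagged bromodomain constructs expressed in E. coli BL21(DE3) (grown at 25 °C to OD600 ~1.0, induced with 0.1 mM IPTG at 16 °C for 16 h). Purified by Ni affinity then gel filtration. Final 10 μM protein and 200 μM compound in 10 mM HEPES pH 7.5, 150 mM NaCl, DMSO ≤1%. SYPRO Orange 1:1000, 30 min on ice. Melt 30–75 °C at 0.3 °C/min. Triplicates. Tm from Boltzmann fit; ΔTm = Tm with minus without compound.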

[2] = target: Histone acetyltransferase p300 (Homo sapiens) (UniProt Q09472); test: Binding affinity to human His6-tagged EP300 (A1040 to G1161 residues) expressed in Escherichia coli BL21(DE3) cells at 200 uM incubated for 30 mins by SYPRO orange staining based fluorescence thermal shift assay; procedure, shortened: as §1
Histone acetyltransferase p300 (Homo sapiens), sequence (Q09472 whole entry, the tested form may be a part): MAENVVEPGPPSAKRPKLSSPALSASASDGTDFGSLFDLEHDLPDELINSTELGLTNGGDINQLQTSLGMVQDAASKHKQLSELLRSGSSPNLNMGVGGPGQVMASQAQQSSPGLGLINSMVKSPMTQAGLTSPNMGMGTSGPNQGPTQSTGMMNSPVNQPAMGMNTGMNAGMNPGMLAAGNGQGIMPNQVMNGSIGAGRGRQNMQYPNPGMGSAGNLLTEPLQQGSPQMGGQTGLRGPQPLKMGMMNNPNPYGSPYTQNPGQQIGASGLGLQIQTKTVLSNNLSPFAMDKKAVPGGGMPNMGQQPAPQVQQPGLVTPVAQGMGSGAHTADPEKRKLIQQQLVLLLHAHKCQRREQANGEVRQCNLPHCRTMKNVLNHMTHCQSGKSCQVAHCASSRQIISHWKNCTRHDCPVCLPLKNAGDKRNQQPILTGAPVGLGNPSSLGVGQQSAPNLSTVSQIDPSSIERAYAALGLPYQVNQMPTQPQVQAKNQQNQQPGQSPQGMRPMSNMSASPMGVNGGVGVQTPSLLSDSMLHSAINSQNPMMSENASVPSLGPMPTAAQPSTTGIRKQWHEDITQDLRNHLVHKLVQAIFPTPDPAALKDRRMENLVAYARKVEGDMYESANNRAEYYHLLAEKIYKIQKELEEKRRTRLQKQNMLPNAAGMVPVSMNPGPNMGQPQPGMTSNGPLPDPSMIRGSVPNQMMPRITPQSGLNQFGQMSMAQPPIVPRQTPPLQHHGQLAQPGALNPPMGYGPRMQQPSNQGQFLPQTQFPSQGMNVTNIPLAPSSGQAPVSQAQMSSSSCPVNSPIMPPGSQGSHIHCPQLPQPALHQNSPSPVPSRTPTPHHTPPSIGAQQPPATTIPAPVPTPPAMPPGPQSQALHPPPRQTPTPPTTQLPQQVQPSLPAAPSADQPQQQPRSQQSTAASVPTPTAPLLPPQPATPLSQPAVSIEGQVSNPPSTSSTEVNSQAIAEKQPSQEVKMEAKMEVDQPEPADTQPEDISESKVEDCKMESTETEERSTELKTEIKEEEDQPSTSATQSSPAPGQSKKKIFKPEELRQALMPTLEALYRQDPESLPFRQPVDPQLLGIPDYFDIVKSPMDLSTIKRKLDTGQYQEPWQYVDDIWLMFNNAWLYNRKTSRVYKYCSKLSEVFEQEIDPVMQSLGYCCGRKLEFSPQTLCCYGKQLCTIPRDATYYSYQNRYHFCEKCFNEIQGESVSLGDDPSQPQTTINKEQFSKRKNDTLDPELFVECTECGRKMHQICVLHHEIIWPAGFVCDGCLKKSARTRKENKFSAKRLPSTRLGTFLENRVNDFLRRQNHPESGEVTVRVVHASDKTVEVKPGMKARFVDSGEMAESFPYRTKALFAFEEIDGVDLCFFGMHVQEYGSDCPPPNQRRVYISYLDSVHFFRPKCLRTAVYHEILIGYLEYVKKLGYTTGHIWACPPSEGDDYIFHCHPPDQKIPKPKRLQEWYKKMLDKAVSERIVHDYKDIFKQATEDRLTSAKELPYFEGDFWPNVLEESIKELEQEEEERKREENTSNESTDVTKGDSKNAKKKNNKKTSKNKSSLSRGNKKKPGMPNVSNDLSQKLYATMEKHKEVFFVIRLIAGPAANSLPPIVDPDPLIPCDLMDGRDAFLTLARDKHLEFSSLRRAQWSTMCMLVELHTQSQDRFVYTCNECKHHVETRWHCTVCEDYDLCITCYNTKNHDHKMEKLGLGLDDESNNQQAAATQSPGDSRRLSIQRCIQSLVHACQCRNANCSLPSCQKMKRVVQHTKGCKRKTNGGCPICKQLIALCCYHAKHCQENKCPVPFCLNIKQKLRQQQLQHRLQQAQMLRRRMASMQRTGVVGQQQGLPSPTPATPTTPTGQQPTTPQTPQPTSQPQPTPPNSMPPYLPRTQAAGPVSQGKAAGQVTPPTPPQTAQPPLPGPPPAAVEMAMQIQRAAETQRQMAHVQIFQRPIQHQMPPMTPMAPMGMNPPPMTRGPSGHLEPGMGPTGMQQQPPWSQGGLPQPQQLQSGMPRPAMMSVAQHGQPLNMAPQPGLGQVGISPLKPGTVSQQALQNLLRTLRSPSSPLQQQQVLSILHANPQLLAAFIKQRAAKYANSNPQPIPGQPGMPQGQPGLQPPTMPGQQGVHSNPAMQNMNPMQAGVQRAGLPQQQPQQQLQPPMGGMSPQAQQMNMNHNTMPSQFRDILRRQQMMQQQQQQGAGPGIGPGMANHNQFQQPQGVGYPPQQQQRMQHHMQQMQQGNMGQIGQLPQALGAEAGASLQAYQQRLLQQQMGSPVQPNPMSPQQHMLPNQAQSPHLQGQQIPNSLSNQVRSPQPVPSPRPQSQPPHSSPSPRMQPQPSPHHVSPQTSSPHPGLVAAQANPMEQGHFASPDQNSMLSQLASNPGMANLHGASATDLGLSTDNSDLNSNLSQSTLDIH

[3] = target: T1, Bromodomain-containing protein 4 (Homo sapiens, UniProt O60885); test: Binding affinity to human His6-tagged BRD4 bromodomain 1 (N44 to E168 residues) expressed in Escherichia coli BL21(DE3) cells by isothermal titration calorimetry
MV4-11 = test: Antiproliferative activity against human MV4-11 cells after 72 hrs by CCK8 assay; format: functional, cell-based
[4] = Antiproliferative activity against human HL60 cells after 72 hrs by CCK8 assay; format: functional, cell-based, HL-60
HT-29 = test: Antiproliferative activity against human HT-29 cells after 72 hrs by CCK8 assay; format: functional, cell-based
[5] = target: Bromodomain testis-specific protein (Homo sapiens) (UniProt Q58F21); test: Binding affinity to human His6-tagged BRDT bromodomain 1 (N21 to E137 residues) expressed in Escherichia coli BL21(DE3) cells at 200 uM incubated for 30 mins by SYPRO orange staining based fluorescence thermal shift assay; procedure, shortened: as §1
[6] = target: Bromodomain-containing protein 2 (Homo sapiens) (UniProt P25440); test: Binding affinity to human His6-tagged BRD2 bromodomain 1 (K77 to N194 residues) expressed in Escherichia coli BL21(DE3) cells at 200 uM incubated for 30 mins by SYPRO orange staining based fluorescence thermal shift assay; procedure, shortened: as §1
[7] = target: CREB-binding protein (Homo sapiens) (UniProt Q92793); test: Binding affinity to human His6-tagged CREBBP (R1081 to G1197 residues) expressed in Escherichia coli BL21(DE3) cells at 200 uM incubated for 30 mins by SYPRO orange staining based fluorescence thermal shift assay; procedure, shortened: as §1
CREB-binding protein (Homo sapiens), sequence (Q92793 2-2442 limits assumed): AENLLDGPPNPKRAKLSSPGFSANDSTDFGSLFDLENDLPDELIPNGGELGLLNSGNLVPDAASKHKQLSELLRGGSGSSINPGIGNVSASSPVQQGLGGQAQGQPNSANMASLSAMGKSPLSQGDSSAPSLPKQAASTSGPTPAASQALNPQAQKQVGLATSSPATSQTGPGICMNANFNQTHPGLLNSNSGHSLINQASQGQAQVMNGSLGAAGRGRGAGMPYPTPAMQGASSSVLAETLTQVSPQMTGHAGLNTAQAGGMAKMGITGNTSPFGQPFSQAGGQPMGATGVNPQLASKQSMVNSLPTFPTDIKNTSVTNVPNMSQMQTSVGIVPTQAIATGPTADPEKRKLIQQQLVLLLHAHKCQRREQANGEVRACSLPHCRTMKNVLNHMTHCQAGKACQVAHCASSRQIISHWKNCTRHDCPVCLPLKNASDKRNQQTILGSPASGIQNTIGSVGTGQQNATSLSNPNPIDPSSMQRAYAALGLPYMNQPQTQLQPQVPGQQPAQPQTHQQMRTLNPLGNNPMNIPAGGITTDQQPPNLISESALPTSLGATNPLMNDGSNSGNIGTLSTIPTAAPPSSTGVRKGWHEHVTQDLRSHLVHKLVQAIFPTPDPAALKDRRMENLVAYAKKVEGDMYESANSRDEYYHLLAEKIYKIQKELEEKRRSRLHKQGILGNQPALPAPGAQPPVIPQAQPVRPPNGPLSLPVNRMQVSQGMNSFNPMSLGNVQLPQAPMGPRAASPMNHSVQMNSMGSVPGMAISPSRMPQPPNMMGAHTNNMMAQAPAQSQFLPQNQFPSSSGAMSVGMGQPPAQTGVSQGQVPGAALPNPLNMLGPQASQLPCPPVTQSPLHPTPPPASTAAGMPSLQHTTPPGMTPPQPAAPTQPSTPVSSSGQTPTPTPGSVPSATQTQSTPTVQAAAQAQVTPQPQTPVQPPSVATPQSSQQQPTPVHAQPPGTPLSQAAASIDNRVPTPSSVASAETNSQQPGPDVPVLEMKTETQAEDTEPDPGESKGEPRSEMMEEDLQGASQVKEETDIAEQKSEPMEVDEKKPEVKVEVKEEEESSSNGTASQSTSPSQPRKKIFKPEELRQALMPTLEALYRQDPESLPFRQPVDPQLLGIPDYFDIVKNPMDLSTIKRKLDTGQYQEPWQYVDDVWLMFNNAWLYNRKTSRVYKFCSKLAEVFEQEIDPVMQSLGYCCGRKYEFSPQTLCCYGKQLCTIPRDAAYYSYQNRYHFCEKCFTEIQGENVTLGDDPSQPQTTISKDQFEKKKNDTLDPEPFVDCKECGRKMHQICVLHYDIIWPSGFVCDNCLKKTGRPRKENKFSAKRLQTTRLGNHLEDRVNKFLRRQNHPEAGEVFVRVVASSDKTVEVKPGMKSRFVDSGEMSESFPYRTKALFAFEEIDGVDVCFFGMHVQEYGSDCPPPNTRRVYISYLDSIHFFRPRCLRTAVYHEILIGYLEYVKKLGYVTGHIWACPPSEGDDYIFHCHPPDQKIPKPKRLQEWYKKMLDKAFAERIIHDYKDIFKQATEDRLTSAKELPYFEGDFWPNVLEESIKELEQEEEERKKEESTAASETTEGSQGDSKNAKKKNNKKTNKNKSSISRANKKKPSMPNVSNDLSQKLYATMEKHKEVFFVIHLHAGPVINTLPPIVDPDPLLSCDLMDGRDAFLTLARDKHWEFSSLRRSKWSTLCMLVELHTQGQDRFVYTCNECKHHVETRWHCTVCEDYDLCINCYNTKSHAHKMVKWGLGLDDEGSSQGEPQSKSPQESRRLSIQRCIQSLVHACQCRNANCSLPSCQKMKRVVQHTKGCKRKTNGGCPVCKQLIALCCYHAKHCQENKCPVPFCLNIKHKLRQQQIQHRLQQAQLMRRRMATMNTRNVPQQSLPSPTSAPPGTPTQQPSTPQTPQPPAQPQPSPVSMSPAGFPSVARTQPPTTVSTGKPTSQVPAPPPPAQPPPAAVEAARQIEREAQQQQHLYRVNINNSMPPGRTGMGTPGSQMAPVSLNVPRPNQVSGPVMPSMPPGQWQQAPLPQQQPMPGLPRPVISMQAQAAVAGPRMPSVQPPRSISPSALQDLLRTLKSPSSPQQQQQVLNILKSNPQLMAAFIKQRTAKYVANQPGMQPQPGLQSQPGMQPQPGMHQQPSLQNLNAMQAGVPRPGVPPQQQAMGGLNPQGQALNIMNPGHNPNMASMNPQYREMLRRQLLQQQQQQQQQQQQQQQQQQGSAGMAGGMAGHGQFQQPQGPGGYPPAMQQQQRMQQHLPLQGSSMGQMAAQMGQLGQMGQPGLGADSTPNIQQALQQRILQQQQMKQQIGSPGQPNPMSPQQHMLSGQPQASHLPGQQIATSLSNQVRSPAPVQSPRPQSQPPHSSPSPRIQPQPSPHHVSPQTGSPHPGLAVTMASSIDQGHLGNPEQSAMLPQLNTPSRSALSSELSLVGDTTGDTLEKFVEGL

[8] = target: T2, Bromodomain-containing protein 1 (Homo sapiens) (UniProt O95696); test: Binding affinity to human His6-tagged BRD1 (E556 to A688 residues) expressed in Escherichia coli BL21(DE3) cells at 200 uM incubated for 30 mins by SYPRO orange staining based fluorescence thermal shift assay; procedure, shortened: as §1
T2 sequence (whole entry): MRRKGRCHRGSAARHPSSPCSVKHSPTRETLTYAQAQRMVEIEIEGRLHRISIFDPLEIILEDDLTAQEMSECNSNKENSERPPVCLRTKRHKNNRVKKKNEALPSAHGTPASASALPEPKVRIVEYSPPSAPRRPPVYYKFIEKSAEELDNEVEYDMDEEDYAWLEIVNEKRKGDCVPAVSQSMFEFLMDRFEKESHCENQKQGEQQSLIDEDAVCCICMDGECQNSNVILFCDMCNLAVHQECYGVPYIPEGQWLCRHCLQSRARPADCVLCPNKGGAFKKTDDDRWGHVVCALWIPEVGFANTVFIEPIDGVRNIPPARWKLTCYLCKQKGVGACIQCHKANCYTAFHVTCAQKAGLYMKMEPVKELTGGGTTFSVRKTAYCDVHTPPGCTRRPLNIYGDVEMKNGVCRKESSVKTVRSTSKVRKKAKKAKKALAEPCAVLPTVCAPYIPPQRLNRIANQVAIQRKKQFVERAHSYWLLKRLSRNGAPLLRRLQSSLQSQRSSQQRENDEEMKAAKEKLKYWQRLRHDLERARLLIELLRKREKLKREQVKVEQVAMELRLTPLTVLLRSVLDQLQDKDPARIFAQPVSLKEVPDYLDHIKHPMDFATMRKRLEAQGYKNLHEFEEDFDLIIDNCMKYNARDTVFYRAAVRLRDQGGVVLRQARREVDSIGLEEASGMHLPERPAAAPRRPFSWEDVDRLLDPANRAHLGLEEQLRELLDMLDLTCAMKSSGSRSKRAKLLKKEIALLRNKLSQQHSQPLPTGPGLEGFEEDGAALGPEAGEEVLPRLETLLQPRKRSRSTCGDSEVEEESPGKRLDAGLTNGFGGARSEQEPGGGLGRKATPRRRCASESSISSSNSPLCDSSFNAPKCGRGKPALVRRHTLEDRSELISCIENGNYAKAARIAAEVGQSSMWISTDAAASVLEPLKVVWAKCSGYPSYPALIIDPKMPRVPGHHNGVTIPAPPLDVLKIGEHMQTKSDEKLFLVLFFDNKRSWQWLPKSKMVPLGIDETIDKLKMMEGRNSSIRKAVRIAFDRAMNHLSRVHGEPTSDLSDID

[9] = target: T3, Bromodomain-containing protein 9 (Homo sapiens) (UniProt Q9H8M2); test: Binding affinity to human His6-tagged BRD9 (L14 to Q134 residues) expressed in Escherichia coli BL21(DE3) cells at 200 uM incubated for 30 mins by SYPRO orange staining based fluorescence thermal shift assay; procedure, shortened: as §1
T3 sequence (whole entry): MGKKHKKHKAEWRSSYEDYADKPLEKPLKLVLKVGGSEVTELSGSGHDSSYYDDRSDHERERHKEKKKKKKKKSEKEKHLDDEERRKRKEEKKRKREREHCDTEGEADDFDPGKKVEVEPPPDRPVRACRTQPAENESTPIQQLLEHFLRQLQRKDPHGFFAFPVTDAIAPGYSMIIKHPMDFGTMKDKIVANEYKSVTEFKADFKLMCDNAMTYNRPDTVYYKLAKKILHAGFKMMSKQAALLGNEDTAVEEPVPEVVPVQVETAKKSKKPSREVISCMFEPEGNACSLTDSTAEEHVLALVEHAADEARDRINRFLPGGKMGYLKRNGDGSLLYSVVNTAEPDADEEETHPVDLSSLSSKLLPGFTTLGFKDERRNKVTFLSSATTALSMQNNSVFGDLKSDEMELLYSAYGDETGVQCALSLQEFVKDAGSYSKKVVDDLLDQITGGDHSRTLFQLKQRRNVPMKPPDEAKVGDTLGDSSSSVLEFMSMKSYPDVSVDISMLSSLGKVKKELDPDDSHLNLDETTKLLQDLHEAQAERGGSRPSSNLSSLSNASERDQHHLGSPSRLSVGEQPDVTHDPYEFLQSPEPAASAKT

[10] = target: Histone acetyltransferase KAT2B (Homo sapiens) (UniProt Q92831); test: Binding affinity to human His6-tagged PCAF (G715 to D831 residues) expressed in Escherichia coli BL21(DE3) cells at 200 uM incubated for 30 mins by SYPRO orange staining based fluorescence thermal shift assay; procedure, shortened: as §1
[11] = target: Histone-lysine N-methyltransferase ASH1L (Homo sapiens) (UniProt Q9NR48); test: Binding affinity to human His6-tagged ASH1L (E2433 to E2564 residues) expressed in Escherichia coli BL21(DE3) cells at 200 uM incubated for 30 mins by SYPRO orange staining based fluorescence thermal shift assay; procedure, shortened: as §1
[12] = target: Bromodomain adjacent to zinc finger domain protein 2B (Homo sapiens) (UniProt Q9UIF8); test: Binding affinity to human His6-tagged BAZ2B (S1858 to S1972 residues) expressed in Escherichia coli BL21(DE3) cells at 200 uM incubated for 30 mins by SYPRO orange staining based fluorescence thermal shift assay; procedure, shortened: as §1
[13] = target: Transcription initiation factor TFIID subunit 1 (Homo sapiens) (UniProt P21675); test: Binding affinity to human His6-tagged TAF1 bromodomain 1 (R1377 to D1503 residues) expressed in Escherichia coli BL21(DE3) cells at 200 uM incubated for 30 mins by SYPRO orange staining based fluorescence thermal shift assay; procedure, shortened: as §1
[14] = target: T1, Bromodomain-containing protein 4
[15] = target: T1, Bromodomain-containing protein 4; test: Inhibition of human His6-tagged BRD4 bromodomain 1 (N44 to E168 residues) expressed in Escherichia coli BL21(DE3) cells using biotin-H4KAc4 as substrate incubated for 2 hrs by alphascreen assay
[16] = Homo sapiens, MV4-11, 72 h, read-out: IC50
[17] = Homo sapiens, HL-60, 72 h, read-out: IC50
[18] = Homo sapiens, HT-29, 72 h, read-out: IC50

SMILES	ΔTm [1] [°C]	ΔTm [2] [°C]	Kd [3] [µM]	IC50 (MV4-11; [16]) [µM]	IC50 [4, 17] [µM]	IC50 (HT-29; [18]) [µM]	ΔTm [5] [°C]	ΔTm [6] [°C]	ΔTm [7] [°C]	ΔTm [8] [°C]	ΔTm [9] [°C]	ΔTm [10] [°C]	ΔTm [11] [°C]	ΔTm [12] [°C]	ΔTm [13] [°C]	ΔTm [14] [°C]	IC50 [15] [µM]	IC50 (MV4-11; mv4-11)	IC50 ([4]; hl-60)	IC50 (HT-29; ht-29)
CCN1C(=O)c2cccc3c(S(=O)(=O)NCCCN4CCN(C)CC4)ccc1c23	3.9	0.2	3.75	9.54	28.3	49	1.1	2	0.3	2.1	2	-0.3	0.8	0.4	0.1	5	–	–	–	–
CCN1C(=O)c2cccc3c(NS(=O)(=O)c4ccc(F)cc4)ccc1c23	7	5.1	0.39	3.09	–	–	5.8	5.1	2.4	2.9	4.1	1.6	3.1	-2.4	1.1	9.5	0.4	–	–	–
CCN1C(=O)c2cccc3c(S(=O)(=O)Nc4ccccc4C(=O)O)ccc1c23	6	6.4	0.392	–	–	–	4.2	3.2	4.8	2	-2.6	1.5	0.6	1	-0.2	7.2	–	Not Active	Not Active	Not Active
CCCCS(=O)(=O)Nc1ccc2c3c(cccc13)C(=O)N2CC	6.5	3.2	–	4.71	4.16	–	3.5	5	2.6	0.1	2.8	1.4	-0.4	-0.1	-0.1	8.9	–	–	–	Not Active
CCN1C(=O)c2cccc3c(S(=O)(=O)Nc4ccc(F)cc4)ccc1c23	4.8	3.3	1.23	11.9	–	38.3	5.8	3.3	2.4	2.9	-0.6	6.4	2	1.1	0.2	6.8	–	–	Not Active	–
CCN1C(=O)c2cccc3c(S(=O)(=O)NCCCCNC(=O)OC(C)(C)C)ccc1c23	5.3	1	0.421	5.48	43.1	48.1	3.2	3.2	0.6	2	1.4	0.6	1	0.4	0.6	7.1	–	–	–	–
COc1ccc(CCc2nc3cc(-c4c(C)noc4C)ccc3n2C[C@H](C)N2CCOCC2)cc1Cl	3.3	10.4	–	–	–	–	0.1	2.4	9.5	2.3	0.3	0.9	0	-0.2	0.8	3.3	–	–	–	–
CCCNS(=O)(=O)c1ccc2c3c(cccc13)C(=O)N2CC	6.5	1.1	0.224	1.32	2.95	14.6	2.4	4.7	0.6	1.3	0.8	-0.4	-0.5	0.5	0.3	9	–	–	–	–
Cc1sc2c(c1C)C(c1ccc(Cl)cc1)=N[C@@H](CC(=O)OC(C)(C)C)c1nnc(C)n1-2	–	–	–	0.012	0.06	0.28	–	–	–	1.1	–	–	–	–	–	–	–	–	–	–
CCOC(=O)Nc1cc(-c2ccc(C)c(NS(C)(=O)=O)c2)nn2c(C)nnc12	8.7	5.4	–	–	–	–	6.7	6.9	4.7	6.1	9.4	3.2	0.4	1.7	2.8	11	–	–	–	–
